≈ marks a conversion by molar mass, not a printed value. Residues, ends and D or L forms follow the SMILES beside them. *: point of attachment. X4 = Cc1cc2nc(-c3ccc(C(=O)*)cc3)[nH]c2cc1C
Assays:
[1] = Anthelmintic activity against Megascoplex konkanensis ICARBC 211 assessed as mean death time; assay type: functional
In short: (§1)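 Earthworms exposed to test suspensions at 2 mg mL^-1 (0.2% w/v), made by triturating compound with Tween 80 (0.5%) and distilled water, then mechanically stirred 30 min. Mebendazole suspension prepared alike as reference. Paralysis and death times recorded; death confirmed by no movement in 50 °C water. Means from triplicate sets.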

Bacillus subtilis [2] = assay: Antibacterial activity against Bacillus subtilis NCIM 2063 after 18 hrs by disc diffusion method; assay type: functional
In short: (§2)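 Modified Kirby-Bauer disc diffusion. Plates inoculated with spore suspension (about 6 × 10⁴ spores mL^-1). Sterile 6 mm paper discs carried test samples at 10 mg mL^-1; ciprofloxacin disc as reference, DMF disc as negative control. Plates held 18 h at 37 °C. Inhibition zone diameters (mm) averaged over triplicate sets.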

Aspergillus niger = assay: Antifungal activity against Aspergillus niger MUCC 177 after 48 hrs by disc diffusion method; assay type: functional
In short: (§3)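 Agar well diffusion on plates inoculated with spore suspension in normal saline from cultures on Sabouraud's broth. Wells punched and loaded with test samples or griseofulvin at 10 mg mL^-1, with DMSO as negative control. Incubated 48 h at 37 °C.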

Eudrilus [3] = assay: Anthelmintic activity against Eudrilus sp. assessed as mean death time; assay type: functional
In short: (§4)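 Earthworms exposed to test suspensions at 2 mg mL−1, prepared by triturating compound with Tween 80 (0.5%) and distilled water, stirring 30 min, then diluting to 0.2% w/v. Mebendazole suspension was made the same way. Death was confirmed by moving worms into 50 °C warm water and looking for movement. Mean death time (min) taken from triplicate sets.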

Escherichia coli [4] = assay: Antibacterial activity against Escherichia coli NCIM 2065 after 18 hrs by disc diffusion method; assay type: functional; in short: as §2
Trichophyton benhamiae [5] = assay: Antifungal activity against Trichophyton mentagrophytes MUCC 665 after 48 hrs by tube dilution method; assay type: functional, Arthroderma benhamiae
In short: (§5)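 Tube dilution MIC as for bacteria (seven concentrations, 200–3.1 […]), with DMSO in place of DMF. Tubes inoculated with fungal culture and incubated 48 h at 37 °C. MIC read from presence or absence of growth.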

Pseudomonas aeruginosa [6] = assay: Antibacterial activity against Pseudomonas aeruginosa NCIM 2034 after 18 hrs by tube dilution method; assay type: functional; settings: NCIM 2034, 18 h
In short: (§6)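 Tube dilution MIC. Stock diluted in sterile broth to seven concentrations from 200 to 3.1 […]. Each tube inoculated with one loopful of test bacterium and incubated 18 h at 37 °C. MIC read from presence or absence of growth.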

Pontoscolex corethrurus [7] = assay: Anthelmintic activity against Pontoscolex corethrurus ICARBC 408 assessed as mean death time; assay type: functional; in short: as §4
Pontoscolex corethrurus [8] = assay: Anthelmintic activity against Pontoscolex corethrurus ICARBC 408 assessed as mean paralyzing time; assay type: functional; in short: as §1
Microsporum audouinii [9] = assay: Antifungal activity against Microsporum audouinii MUCC 545 after 48 hrs by tube dilution method; assay type: functional; in short: as §5
Pseudomonas aeruginosa [10] = assay: Antibacterial activity against Pseudomonas aeruginosa NCIM 2034 after 18 hrs by disc diffusion method; assay type: functional; in short: as §2
Eudrilus [11] = assay: Anthelmintic activity against Eudrilus sp. assessed as mean paralyzing time; assay type: functional; in short: as §1
Trichophyton benhamiae [12] = assay: Antifungal activity against Trichophyton mentagrophytes MUCC 665 after 48 hrs by disc diffusion method; assay type: functional, Arthroderma benhamiae; in short: as §3
Candida albicans [13] = assay: Antifungal activity against Candida albicans MUCC 29 after 48 hrs by tube dilution method; assay type: functional; in short: as §5
Staphylococcus aureus [14] = assay: Antibacterial activity against Staphylococcus aureus NCIM 2079 after 18 hrs by disc diffusion method; assay type: functional; in short: as §2
Microsporum audouinii [15] = assay: Antifungal activity against Microsporum audouinii MUCC 545 after 48 hrs by disc diffusion method; assay type: functional; in short: as §3
[16] = Anthelmintic activity against Megascoplex konkanensis ICARBC 211 assessed as mean paralyzing time; assay type: functional; in short: as §1
Escherichia coli [17] = assay: Antibacterial activity against Escherichia coli NCIM 2065 after 18 hrs by tube dilution method; assay type: functional; settings: NCIM 2065, 18 h
Bacillus subtilis [18] = assay: Antibacterial activity against Bacillus subtilis NCIM 2063 after 18 hrs by tube dilution method; assay type: functional; settings: NCIM 2063, 18 h; in short: as §6
Candida albicans [19] = assay: Antifungal activity against Candida albicans MUCC 29 after 48 hrs by disc diffusion method; assay type: functional; in short: as §3
Staphylococcus aureus [20] = assay: Antibacterial activity against Staphylococcus aureus NCIM 2079 after 18 hrs by tube dilution method; assay type: functional; settings: NCIM 2079, 18 h; in short: as §6

Row | Structure (SMILES) | TIME [1] | inhibition zone (IZ) (Bacillus subtilis [2]) | inhibition zone (IZ) (Aspergillus niger) | Time (Eudrilus [3]) | MIC (Trichophyton benhamiae [5]) | MIC (Pseudomonas aeruginosa [6]) | Time (Pontoscolex corethrurus [7]) | Time (Pontoscolex corethrurus [8]) | MIC (Microsporum audouinii [9]) | inhibition zone (IZ) (Pseudomonas aeruginosa [10]) | Time (Eudrilus [11]) | inhibition zone (IZ) (Trichophyton benhamiae [12]) | MIC (Candida albicans [13]) | inhibition zone (IZ) (Staphylococcus aureus [14]) | inhibition zone (IZ) (Microsporum audouinii [15]) | TIME [16] | MIC (Escherichia coli [17]) | MIC (Bacillus subtilis [18]) | inhibition zone (IZ) (Candida albicans [19]) | MIC (Staphylococcus aureus [20]) | also measured
1 | COC(=O)[C@H](CCCNC(=N)N[N+](=O)[O-])NC(=O)c1cc(-c2nc3ccc([N+](=O)[O-])cc3[nH]2)ccc1O | 0.426 h | 13 mm | 18 mm | 28.27 min | 6 µg/mL (≈ 11.7 µM) | 6 µg/mL (≈ 11.7 µM) | 32.22 min | 20.65 min | 6 µg/mL (≈ 11.7 µM) | 19 mm | 17.98 min | 15 mm | 12.5 µg/mL (≈ 24.3 µM) | 10 mm | 13 mm | 0.27 h | 12.5 µg/mL (≈ 24.3 µM) | 6 µg/mL (≈ 11.7 µM) | 15 mm | 25 µg/mL (≈ 48.6 µM) | inhibition zone (IZ) (Escherichia coli [4]): 15 mm
2 | CC[C@H](C)[C@H](NC(=O)CNC(=O)[C@H](Cc1c[nH]c2ccccc12)NC(=O)c1ccc(-c2nc3cc(C)c(C)cc3[nH]2)cc1)C(=O)N[C@@H](C)C(=O)OC (X4-WGIA-OMe) | 0.375 h | 14 mm | 19 mm | 24.1 min | 25 µg/mL (≈ 35.3 µM) | 6 µg/mL (≈ 8.48 µM) | 29.57 min | 17.22 min | 6 µg/mL (≈ 8.48 µM) | 20 mm | 13.59 min | 9 mm | 25 µg/mL (≈ 35.3 µM) | 10 mm | 10 mm | 0.221 h | 12.5 µg/mL (≈ 17.7 µM) | 6 µg/mL (≈ 8.48 µM) | 19 mm | 12.5 µg/mL (≈ 17.7 µM) | inhibition zone (IZ) (Escherichia coli [4]): 18 mm
3 | COC(=O)[C@H](Cc1ccccc1)NC(=O)[C@@H]1CCCN1C(=O)[C@@H]1CCCN1C(=O)c1ccc(-c2nc3cc(C)c(C)cc3[nH]2)cc1 | 1.04 h | 13 mm | 14 mm | 53.34 min | 6 µg/mL (≈ 9.65 µM) | 6 µg/mL (≈ 9.65 µM) | 72.24 min | 49.35 min | 25 µg/mL (≈ 40.2 µM) | 20 mm | 32.82 min | 13 mm | 6 µg/mL (≈ 9.65 µM) | 8 mm | 9 mm | 0.613 h | 25 µg/mL (≈ 40.2 µM) | 12.5 µg/mL (≈ 20.1 µM) | 16 mm | 25 µg/mL (≈ 40.2 µM) | inhibition zone (IZ) (Escherichia coli [4]): 16 mm
4 | CC[C@H](C)[C@H](NC(=O)[C@H](CC(C)C)NC(=O)c1cc(-c2nc3cc(C)c(C)cc3[nH]2)ccc1O)C(=O)OC | 0.569 h | 15 mm | 19 mm | 36.12 min | 6 µg/mL (≈ 11.5 µM) | 6 µg/mL (≈ 11.5 µM) | 41.53 min | 29.83 min | 6 µg/mL (≈ 11.5 µM) | 20 mm | 25.69 min | 13 mm | 6 µg/mL (≈ 11.5 µM) | 10 mm | 12 mm | 0.425 h | 12.5 µg/mL (≈ 23.9 µM) | 6 µg/mL (≈ 11.5 µM) | 19 mm | 12.5 µg/mL (≈ 23.9 µM) | inhibition zone (IZ) (Escherichia coli [4]): 16 mm
5 | COC(=O)[C@H](Cc1ccc(O)cc1)NC(=O)[C@H](Cc1cnc[nH]1)NC(=O)c1ccc(-c2nc3cc(C)c(C)cc3[nH]2)cc1 | 0.377 h | 14 mm | 16 mm | 23.98 min | 6 µg/mL (≈ 10.3 µM) | 12.5 µg/mL (≈ 21.5 µM) | 29.18 min | 17.55 min | 25 µg/mL (≈ 43.1 µM) | 19 mm | 13.49 min | 13 mm | 12.5 µg/mL (≈ 21.5 µM) | 10 mm | 8 mm | 0.228 h | 25 µg/mL (≈ 43.1 µM) | 6 µg/mL (≈ 10.3 µM) | 16 mm | 12.5 µg/mL (≈ 21.5 µM) | inhibition zone (IZ) (Escherichia coli [4]): 15 mm
6 | O=C(O)c1cn(C2CC2)c2cc(N3CCNCC3)c(F)cc2c1=O [CIPROFLOXACIN] | – | 20 mm | – | – | – | 6 µg/mL (≈ 18.1 µM) | – | – | – | 25 mm | – | – | – | 20 mm | – | – | 12.5 µg/mL (≈ 37.7 µM) | 6 µg/mL (≈ 18.1 µM) | – | 12.5 µg/mL (≈ 37.7 µM) | –
7 | COC(=O)Nc1nc2cc(C(=O)c3ccccc3)ccc2[nH]1 [MEBENDAZOLE] | 0.382 h | – | – | 24.05 min | – | – | 29.64 min | 17.85 min | – | – | 13.54 min | – | – | – | – | 0.231 h | – | – | – | – | –
8 | COC1=CC(=O)C[C@@H](C)[C@]12Oc1c(Cl)c(OC)cc(OC)c1C2=O [GRISEOFULVIN] | – | – | 18 mm | – | 6 µg/mL (≈ 17 µM) | – | – | – | 6 µg/mL (≈ 17 µM) | – | – | 20 mm | 6 µg/mL (≈ 17 µM) | – | 17 mm | – | – | – | 20 mm | – | –
